Measurements published in ChEMBL document CHEMBL1127840, “Conformational analysis of 5-lipoxygenase inhibitors: role of the substituents in chiral recognition and on the active conformations of the (methoxyalkyl)thiazole and methoxytetrahydropyran series” (J Med Chem, 1994).
Values belong to the molecule of their own block, whether it stands above or below them.

Columns and labels:
[1] = target: T1, Polyunsaturated fatty acid 5-lipoxygenase (Mus musculus, UniProt P48999); experiment: Inhibition of 5-lipoxygenase from mouse macrophage
T1 sequence (P48999 whole entry): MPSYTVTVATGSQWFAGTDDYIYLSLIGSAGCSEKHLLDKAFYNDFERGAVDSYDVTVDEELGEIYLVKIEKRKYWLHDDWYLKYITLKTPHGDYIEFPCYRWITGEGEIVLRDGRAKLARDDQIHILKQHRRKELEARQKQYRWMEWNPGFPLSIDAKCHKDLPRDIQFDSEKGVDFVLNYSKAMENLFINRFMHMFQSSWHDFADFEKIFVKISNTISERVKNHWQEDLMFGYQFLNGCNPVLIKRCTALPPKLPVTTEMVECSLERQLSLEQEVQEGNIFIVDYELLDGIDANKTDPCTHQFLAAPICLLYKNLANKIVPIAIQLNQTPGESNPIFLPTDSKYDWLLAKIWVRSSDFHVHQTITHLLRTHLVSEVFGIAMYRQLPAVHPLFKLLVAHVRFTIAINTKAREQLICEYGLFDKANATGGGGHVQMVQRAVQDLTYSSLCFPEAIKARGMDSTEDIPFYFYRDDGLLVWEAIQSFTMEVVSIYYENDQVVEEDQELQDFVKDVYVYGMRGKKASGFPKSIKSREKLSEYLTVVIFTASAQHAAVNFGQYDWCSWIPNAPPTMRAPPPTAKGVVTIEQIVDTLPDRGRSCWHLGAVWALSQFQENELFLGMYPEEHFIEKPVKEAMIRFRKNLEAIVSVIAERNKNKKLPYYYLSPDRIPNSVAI
Procedure, shortened: (§1)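 Plasma-free cultures of murine peritoneal macrophages. Inhibition of LTC4 synthesis (5-LO product) measured, with PGE2 also monitored. IC50 from iterative four-parameter curve fit. Data reported as mean ± SE with the number of determinations; where only two runs were made, both values are given.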

[2] = target: T2, Polyunsaturated fatty acid 5-lipoxygenase (Homo sapiens, UniProt P09917); experiment: Inhibition of 5-lipoxygenase from human whole blood; assay type: tissue-based
T2 sequence (P09917 whole entry): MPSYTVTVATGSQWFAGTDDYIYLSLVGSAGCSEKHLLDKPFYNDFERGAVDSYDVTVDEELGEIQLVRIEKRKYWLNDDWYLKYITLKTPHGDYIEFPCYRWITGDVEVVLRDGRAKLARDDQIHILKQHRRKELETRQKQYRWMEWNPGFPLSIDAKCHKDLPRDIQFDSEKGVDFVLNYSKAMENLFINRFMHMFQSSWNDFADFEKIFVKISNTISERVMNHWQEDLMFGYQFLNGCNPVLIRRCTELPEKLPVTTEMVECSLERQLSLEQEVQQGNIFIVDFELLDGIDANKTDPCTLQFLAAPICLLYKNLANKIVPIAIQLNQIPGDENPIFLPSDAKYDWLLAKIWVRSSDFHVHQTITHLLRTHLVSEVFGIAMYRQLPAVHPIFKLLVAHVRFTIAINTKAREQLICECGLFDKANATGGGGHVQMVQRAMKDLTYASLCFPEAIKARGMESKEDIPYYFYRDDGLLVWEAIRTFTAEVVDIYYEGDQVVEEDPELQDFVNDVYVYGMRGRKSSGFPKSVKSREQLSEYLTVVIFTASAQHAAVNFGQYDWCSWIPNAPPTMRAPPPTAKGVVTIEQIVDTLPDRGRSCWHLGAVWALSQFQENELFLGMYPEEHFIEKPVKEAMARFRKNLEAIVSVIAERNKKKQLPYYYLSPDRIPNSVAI
Procedure, shortened: (§2)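 Eicosanoid generation measured to assess 5-LO inhibition. IC50 from iterative four-parameter curve fit. Data reported as mean ± SE with the number of determinations; where only two runs were made, both values are given.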

[3] = target: T2, Polyunsaturated fatty acid 5-lipoxygenase; experiment: Inhibitory concentration against 5-lipoxygenase from human whole blood; assay type: tissue-based; procedure, shortened: as §2
[4] = target: T1, Polyunsaturated fatty acid 5-lipoxygenase; experiment: Inhibitory concentration against 5-lipoxygenase from mouse macrophage; procedure, shortened: as §1

IC50 [1]: 45 nM
SMILES: CC[C@](COC)(OC)c1cc(F)cc(OCc2ccc3c(ccc(=O)n3C)c2)c1

IC50 [2]: 27 nM
SMILES: COC1(c2cc(F)cc(OCc3ccc4c(ccc(=O)n4C)c3)c2)CCOCC1 [ZD-2138]

IC50 [1]: 48 nM
IC50 [3]: 520 nM
SMILES: CC[C@@](COC)(OC)c1cc(F)cc(OCc2ccc3c(ccc(=O)n3C)c2)c1

IC50 [4]: 1250 nM
SMILES: COC1(c2nccs2)CCc2ccc(OCc3ccc4ccccc4c3)cc21 (single isomer, unassigned; (-))
